Measurements published in ChEMBL document CHEMBL3244113, “Antimycotic imidazoles. part 4. Synthesis and antifungal activity of ketoconazole, a new potent orally active broad-spectrum antifungal agent” (1979).
Calls of active or inactive are those of the source. The rule behind the calls is not given here.

What was measured:
Sporothrix schenckii [1] = test: Antifungal activity against Sporothrix schenckii assessed as growth inhibition in sabouraud broth after 14 days in presence of 10% inactivated bovine serum; assay type: functional
Summary of the method: (§1)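 Broth dilution in Sabouraud broth, with or without 10% inactivated bovine serum, incubated 14 days. Read-out: concentration (µg/mL) giving complete or marked inhibition of growth. Tested in preliminary experiments.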

Candida albicans [2] = test: Antifungal activity against Candida albicans B2630 infected in guinea pig cutaneous candidosis model at 10 mg/kg, po for 14 days measured on day 21; assay type: functional, organism-based; design: dose 10 mg/kg
Summary of the method: (§2)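 Guinea pig cutaneous candidosis. Compound dissolved in PEG 200, given by oral gavage once daily for 14 consecutive days; placebo group included. Read-out: ratio of infection-negative animals to total at day 21.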

Sporothrix schenckii [3] = test: Antifungal activity against Sporothrix schenckii assessed as growth inhibition in sabouraud broth after 14 days; assay type: functional; summary of the method: as §1
Aspergillus fumigatus [4] = test: Antifungal activity against Aspergillus fumigatus assessed as growth inhibition in sabouraud broth after 14 days; assay type: functional
Microsporum canis [5] = test: Antifungal activity against Microsporum canis assessed as growth inhibition in sabouraud broth after 14 days in presence of 10% inactivated bovine serum; assay type: functional; summary of the method: as §1
Candida albicans [6] = test: Antifungal activity against Candida albicans B2630 infected in ovariectomized and hysterectomized Wistar rat vaginal candidosis model at 2.5 mg/kg, po for 11 days by prophylactic treatment; assay type: functional, organism-based; design: dose 2.5 mg/kg
Candida albicans [7] = test: Antifungal activity against Candida albicans B2630 infected in ovariectomized and hysterectomized Wistar rat vaginal candidosis model at 5 mg/kg, po for 5 days by prophylactic treatment; assay type: functional, organism-based; design: dose 5 mg/kg
Saprolegnia = test: Antifungal activity against Saprolegnia Sp. assessed as growth inhibition in sabouraud broth after 14 days; assay type: functional; summary of the method: as §1
Aspergillus fumigatus [8] = test: Antifungal activity against Aspergillus fumigatus assessed as growth inhibition in sabouraud broth after 14 days in presence of 10% inactivated bovine serum; assay type: functional
Candida tropicalis [9] = test: Antifungal activity against Candida tropicalis assessed as growth inhibition in sabouraud broth after 14 days in presence of 10% inactivated bovine serum; assay type: functional; summary of the method: as §1
Candida albicans [10] = test: Antifungal activity against Candida albicans assessed as growth inhibition in sabouraud broth after 14 days; assay type: functional; summary of the method: as §1
Cryptococcus neoformans = test: Antifungal activity against Cryptococcus neoformans assessed as growth inhibition in sabouraud broth after 14 days; assay type: functional; summary of the method: as §1
Candida albicans [11] = test: Antifungal activity against Candida albicans B2630 infected in ovariectomized and hysterectomized Wistar rat vaginal candidosis model at 5 mg/kg, po for 14 days by prophylactic treatment; assay type: functional
Summary of the method: (§3)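 Female Wistar rats (100 g) were ovariectomized and hysterectomized under thalamonal anaesthesia. From 3 weeks later, and weekly thereafter, each received oestradiol undecanoate 100 µg in sesame oil s.c. Pseudooestrus was confirmed by vaginal smear. Rats were infected intravaginally with 8×10^5 C. albicans B 2630 cells in 0.2 mL saline. Compound in PEG 200 was given daily by gavage from the day of infection. Vaginal swab smears were taken on days 7, 11 and 14. Read-out: negative animals/total.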

Trichophyton rubrum = test: Antifungal activity against Trichophyton rubrum assessed as growth inhibition in sabouraud broth after 14 days; assay type: functional; summary of the method: as §1
[12] = tested on: Trichophyton mentagrophytes; test: Antifungal activity against Trichophyton mentagrophytes assessed as growth inhibition in sabouraud broth after 14 days; assay type: functional; summary of the method: as §1
Candida albicans [13] = test: Antifungal activity against Candida albicans B2630 infected in guinea pig cutaneous candidosis model at 2.5 mg/kg, po for 14 days measured on day 21; assay type: functional, organism-based; design: dose 2.5 mg/kg; summary of the method: as §2
Microsporum canis [14] = test: Antifungal activity against Microsporum canis assessed as growth inhibition in sabouraud broth after 14 days; assay type: functional; summary of the method: as §1
Candida albicans [15] = test: Antifungal activity against Candida albicans B2630 infected in ovariectomized and hysterectomized Wistar rat vaginal candidosis model at 2.5 mg/kg, po for 14 days by prophylactic treatment; assay type: functional, organism-based; design: dose 2.5 mg/kg; summary of the method: as §3
[16] = tested on: Erysipelothrix rhusiopathiae; test: Antifungal activity against Erysipelothrix insidiosa assessed as growth inhibition in sabouraud broth after 14 days; assay type: functional; summary of the method: as §1
Phialophora verrucosa = test: Antifungal activity against Phialophora verrucosa assessed as growth inhibition in sabouraud broth after 14 days; assay type: functional; summary of the method: as §1
Candida tropicalis [17] = test: Antifungal activity against Candida tropicalis assessed as growth inhibition in sabouraud broth after 14 days; assay type: functional; summary of the method: as §1
[18] = tested on: Trichophyton mentagrophytes; test: Antifungal activity against Trichophyton mentagrophytes assessed as growth inhibition in sabouraud broth after 14 days in presence of 10% inactivated bovine serum; assay type: functional; summary of the method: as §1
Candida albicans [19] = test: Antifungal activity against Candida albicans B2630 infected in ovariectomized and hysterectomized Wistar rat vaginal candidosis model at 1.25 mg/kg, po for 14 days by prophylactic treatment; assay type: functional, organism-based; design: dose 1.25 mg/kg; summary of the method: as §3
Streptococcus pyogenes = test: Antifungal activity against Streptococcus pyogenes assessed as growth inhibition in sabouraud broth after 14 days; assay type: functional; summary of the method: as §1
Candida albicans [20] = test: Antifungal activity against Candida albicans assessed as growth inhibition in sabouraud broth after 14 days in presence of 10% inactivated bovine serum; assay type: functional; summary of the method: as §1
[21] = tested on: Staphylococcus haemolyticus; test: Antifungal activity against Staphylococcus haemolyticus assessed as growth inhibition in sabouraud broth after 14 days; assay type: functional; summary of the method: as §1
Candida albicans [22] = test: Antifungal activity against Candida albicans B2630 infected in guinea pig cutaneous candidosis model at 0.63 mg/kg, po for 14 days measured on day 21; assay type: functional, organism-based; design: dose 0.63 mg/kg; summary of the method: as §2
Coccidioides immitis = test: Antifungal activity against Coccidioides immitis infected in mouse coccidioidomycosis model assessed as cell killing activity at 40 mg/kg, po od for 2.5 weeks relative to control; assay type: functional

| Structure (SMILES) | GI (Sporothrix schenckii [1]) [µg/mL] | GI (Sporothrix schenckii [3]) [µg/mL] | GI (Aspergillus fumigatus [4]) [µg/mL] | GI (Microsporum canis [5]) [µg/mL] | GI (Saprolegnia) [µg/mL] | GI (Aspergillus fumigatus [8]) [µg/mL] | GI (Candida tropicalis [9]) [µg/mL] | GI (Candida albicans [10]) [µg/mL] | GI (Cryptococcus neoformans) [µg/mL] | GI (Trichophyton rubrum) [µg/mL] | GI [12] [µg/mL] | GI (Microsporum canis [14]) [µg/mL] | GI [16] [µg/mL] | GI (Phialophora verrucosa) [µg/mL] | GI (Candida tropicalis [17]) [µg/mL] | GI [18] [µg/mL] | GI (Streptococcus pyogenes) [µg/mL] | GI (Candida albicans [20]) [µg/mL] | GI [21] [µg/mL] | also measured |
| --- | --- | --- | --- | --- | --- | --- | --- | --- | --- | --- | --- | --- | --- | --- | --- | --- | --- | --- | --- | --- |
| CC(=O)N1CCN(c2ccc(OCC3COC(Cn4ccnc4)(c4ccc(Cl)cc4Cl)O3)cc2)CC1 (racemic) [KETOCONAZOLE] | 1 | 1 | 100 | 1 | 1 | 10 | 0.1 | 10 | 1 | 1 | 0.1 | 10 | 10 | 1 | 1 | 0.1 | 10 | 1 | 100 | Activity (Candida albicans [2]): Active; Activity (Candida albicans [6]): inactive; Activity (Candida albicans [7]): Active; Activity (Candida albicans [11]): 100%; Activity (Candida albicans [13]): Active; Activity (Candida albicans [15]): Active; Activity (Candida albicans [19]): Active; Activity (Candida albicans [22]): inactive; Activity (Coccidioides immitis): >60% |
| Clc1ccc(COC(Cn2ccnc2)c2ccc(Cl)cc2Cl)c(Cl)c1 (configuration not stated) [MICONAZOLE] | 10 | 1 | 10 | 10 | 10 | >10 | >10 | 10 | 1 | 1 | 0.01 | 1 | 0.01 | 100 | 1 | 0.1 | 0.01 | >10 | 10 | – |
